From ChEMBL document CHEMBL1131435, “Biphenylsulfonamide endothelin antagonists: structure-activity relationships of a series of mono- and disubstituted analogues and pharmacology of the orally active endothelin antagonist 2'-amino-N- (3,4-dimethyl-5-isoxazolyl)-4'-(2-methylpropyl)[1, 1'-biphenyl]-2-sulfonamide (BMS-187308)” (J Med Chem, 1998)

target: Endothelin-1 receptor (Rattus norvegicus); assay: Ability to inhibit Endothelin A receptor induced contractions in rabbit carotid artery rings (ETA) was determined in an in vitro functional assay.

`Cc1noc(NS(=O)(=O)c2ccccc2-c2ccccn2)c1C` was tested. Which Ki did it give?
Its Ki is 0.82 µM.

How did the Ki turn out when `Cc1noc(NS(=O)(=O)c2ccccc2-c2ncccn2)c1C` was run?
The Ki was 8.8 µM.

target: T1, Endothelin-1 receptor (Rattus norvegicus, UniProt P26684); assay: Ability to inhibit binding of [125I]ET1 to membranes prepared from A10 rat thoracic aorta smooth muscle (Endothelin A receptor) was determined by radioligand binding assay; type: tissue-based
T1 sequence (P26684 whole entry): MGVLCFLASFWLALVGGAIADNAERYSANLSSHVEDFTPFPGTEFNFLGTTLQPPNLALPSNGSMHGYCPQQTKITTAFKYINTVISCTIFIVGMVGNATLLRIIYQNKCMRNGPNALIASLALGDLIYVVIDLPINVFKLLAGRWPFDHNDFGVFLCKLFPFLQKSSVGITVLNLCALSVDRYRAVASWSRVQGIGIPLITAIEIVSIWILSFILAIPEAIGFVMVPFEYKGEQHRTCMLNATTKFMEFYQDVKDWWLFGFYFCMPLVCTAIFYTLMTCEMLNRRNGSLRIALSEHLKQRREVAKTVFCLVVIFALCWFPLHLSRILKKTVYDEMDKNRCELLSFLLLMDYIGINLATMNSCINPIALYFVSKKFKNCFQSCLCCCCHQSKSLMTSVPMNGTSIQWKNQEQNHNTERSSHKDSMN
In short: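 Competition binding of [125I]ET-1 to membranes prepared from A10 rat thoracic aorta smooth muscle cells (ET_A). Data were fitted iteratively to a one- or two-site binding model, and Ki was calculated from the IC50. Values are reported as Ki ± SE.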

Which Ki does the source give for `Cc1noc(NS(=O)(=O)c2ccccc2Br)c1C` here?
Its Ki is 8 µM.

target: Endothelin receptor type B (Rattus norvegicus) (UniProt P21451); assay: Inhibition of [125I]ET-1 binding to rat cerebellum membranes (Endothelin B receptor) was determined in a radioligand binding assay.
Sequence (P21451 whole entry, looked up): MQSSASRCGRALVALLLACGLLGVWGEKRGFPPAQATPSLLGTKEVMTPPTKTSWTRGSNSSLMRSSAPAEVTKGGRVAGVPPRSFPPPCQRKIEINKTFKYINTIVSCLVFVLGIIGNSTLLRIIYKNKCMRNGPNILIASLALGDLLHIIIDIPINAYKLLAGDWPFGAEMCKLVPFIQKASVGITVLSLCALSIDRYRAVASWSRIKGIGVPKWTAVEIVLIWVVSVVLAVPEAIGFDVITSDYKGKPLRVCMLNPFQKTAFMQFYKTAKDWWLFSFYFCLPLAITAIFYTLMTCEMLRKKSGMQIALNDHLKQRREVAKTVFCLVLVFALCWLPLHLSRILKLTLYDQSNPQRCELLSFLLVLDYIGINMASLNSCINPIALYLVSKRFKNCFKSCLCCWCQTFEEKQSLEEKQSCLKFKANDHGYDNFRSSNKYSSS

Which Ki does the source give for `Cc1noc(NS(=O)(=O)c2ccccc2-c2cccnc2)c1C` here?
The Ki was > 200 µM.

`Cc1noc(NS(=O)(=O)c2ccccc2-c2cc3ccccc3[nH]2)c1C` was tested. Which Ki did it give?
Its Ki is 66 µM.

How did the Ki turn out when `Cc1noc(NS(=O)(=O)c2ccccc2-c2ccsc2)c1C` was run?
The Ki was > 200 µM.

How did the Ki turn out when `Cc1noc(NS(=O)(=O)c2ccccc2-c2c[nH]c3ccccc23)c1C` was run?
The Ki was > 200 µM.

`Cc1noc(NS(=O)(=O)c2ccccc2-c2ncccn2)c1C` was tested. Which Ki did it give?
Its Ki is > 200 µM.

With `Cc1noc(NS(=O)(=O)c2ccccc2-c2cccs2)c1C` as the molecule, how does the Ki read?
Its Ki is > 200 µM.
